The test system of data set [1] is SK-MEL-28. As to the kind of experiment: Antiproliferative activity against human SK-MEL-28 cells by MTT assay. The class given is functional. In short, it runs like this:
(§1)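 Cell lines grown in RPMI with 10% heat-inactivated fetal calf serum, 4 mM glutamine, gentamicin, penicillin and streptomycin. Growth inhibition by colorimetric MTT assay across a five-line panel: U373 GBM, A549 NSCLC and SKMEL-28 melanoma (apoptosis-resistant), plus Hs683 oligodendroglioma and MCF-7 breast (apoptosis-sensitive).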

Data set [2] in a line: Antiproliferative activity against human Hs683 cells by MTT assay. The class given is functional. As to conditions: Hs 683. The method in brief: as §1
Background: Tetrazolium dyes change colour on reduction, which living cells bring about.

The subject of data set [3] is A549. The experiment in a line: Antiproliferative activity against human A549 cells by MTT assay. It counts as functional. The method in brief:
as §1

In data set [4] the test system is MCF7. As to the kind of experiment: Antiproliferative activity against human MCF7 cells by MTT assay. The class given is functional. In short, it runs like this:
as §1

Data set [5] can be described thus: Antiproliferative activity against human U373 cells by MTT assay. The class given is functional, U-373MG ATCC. As to conditions: U373 MG. In short, it runs like this: as §1
In data set [6] the test system is U-251. The experiment in a line: Antitumor activity against luciferase expressing human U251 cells xenografted in mouse assessed as increase in mouse survival at 10 mg/kg, ip dosed as 3 doses per week for 21 days. The class given is functional, organism-based. The method in brief:
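Orthotopic mouse GBM model inoculated with 1×10^6 U251-LUC cells; 10 mg/kg IP 3x per week for 21 days, 0.9% saline vehicle control; mice without signs of GBM sacrificed on day 100 after inoculation and counted as long-term survivors; survival monitored.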
A general note: In xenograft studies the graft and the host belong to different species.

Data set [7] can be described thus: Growth inhibition of human NCI60 cells. The class given is functional.
Data set [8] deals with U-251. As to the kind of experiment: Antitumor activity against luciferase expressing human U251 cells xenografted in mouse assessed as inhibition of tumor growth at 10 mg/kg, ip dosed as 3 doses per week for 21 days. The class given is functional, organism-based. In short, it runs like this: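 Orthotopic U251-luciferase human GBM tumors in mice; 10 mg/kg IP 3x weekly for 21 days versus 0.9% saline vehicle; relative tumor growth followed by temporal bioluminescence imaging.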

Data set [9] has as its system Brain. The experiment in a line: Drug level in brain tumor of luciferase expressing human U251 cells xenografted mouse dosed intravenously and measured after 15 mins. The class given is ADME, organism-based, U-251. The settings on record: in vivo, iv, 0.25 h. The method in brief: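 Single intravenous injection into lateral tail vein of a mouse bearing a brain tumor; brain tumor extract taken 15 min post administration and analysed for intact compound.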

Molecules are shown by their SMILES. Active and inactive are the calls of the source. No cut-off for these calls is given here.

For orientation: GI50 means the concentration at which growth is held to half of that of the control.

As to `CC(C)=C[C@H]1C[C@H](C)[C@]2(CC[C@]3(C)C[C@H]4c5c(cn(Cc6ccccc6)c5C[C@@]4(C)O)/C=C\[C@H]32)O1`, the GI50 in data set [1] stood at 58 µM; in data set [2] it was 46 µM; in [3], 51 µM; in data set [4], 40 µM; in data set [5], 69 µM.
Regarding `CC(C)=C[C@H]1C[C@H](C)[C@]2(CC[C@]3(C)C[C@@H]4C(C)=CC(=O)[C@H]4/C(C=O)=C\C[C@H]32)O1` [3-ANHYDRO-6-EPI-OPHIOBOLIN A], the 50% growth inhibitory concentration (GI50) was found to be 8 µM in [1]; 8 µM in data set [2]; 9 µM in data set [3]; 10 µM in data set [4]; 18 µM in data set [5].
Regarding `C#CCCCOC(=O)/C=C/C1=C/C[C@@H]2[C@](C)(CC[C@@]23O[C@@H](C=C(C)C)C[C@@H]3C)C[C@H]2[C@@H]1C(=O)C[C@@]2(C)O`, the GI50 stood at 23 µM in [1]; 12 µM in data set [2]; 15 µM in data set [3]; 12 µM in data set [4]; 20 µM in data set [5].
Turning to `C[C@H]1C[C@H](C2OC2(C)C)O[C@@]12CC[C@]1(C)C[C@H]3[C@H](C(=O)C[C@@]3(C)O)/C(C=O)=C\C[C@H]12` (mixture of isomers), the 50% growth inhibitory concentration (GI50) was found to be 0.4 µM in data set [1]; 0.4 µM in [2]; 0.6 µM in [3]; 0.6 µM in data set [4]; 0.6 µM in [5].
In the case of `CC(=O)O[C@]1(C)Cc2occ3c2[C@@H]1C[C@@]1(C)CC[C@@]2(O[C@@H](C=C(C)C)C[C@@H]2C)[C@@H]1/C=C\3`, the GI50 in data set [1] is 6 µM; in [2], 11 µM; in data set [3], 6 µM; in data set [4], 13 µM; in data set [5], 8 µM.
Turning to `C[C@H]1C[C@H]([C@H](Br)C(C)(C)OCc2cn(Cc3ccccc3)nn2)O[C@@]12CC[C@]1(C)C[C@H]3[C@H](C(=O)C[C@@]3(C)O)/C(C=O)=C\C[C@H]12`, the GI50 was determined as 1 µM in data set [1]; 0.8 µM in data set [2]; 1.2 µM in data set [3]; 1.2 µM in data set [4]; 3.4 µM in data set [5].
For `CC(=O)N[C@@H](CCCC/N=C/C1=C/C[C@@H]2[C@](C)(CC[C@@]23O[C@@H](C=C(C)C)C[C@@H]3C)C[C@H]2[C@@H]1C(=O)C[C@@]2(C)O)C(=O)O`, the GI50 in [1] was 3 µM; in data set [2] it was 3 µM; in data set [3], 3 µM; in data set [4] it was 4 µM; in data set [5] it was 4 µM.
Turning to `CC(C)=C[C@H]1C[C@H](C)[C@]2(CC[C@]3(C)C[C@H]4c5c(cn(CCc6ccc(O)cc6)c5C[C@@]4(C)O)/C=C\[C@H]32)O1`, the GI50 was found to be 33 µM in [1]; 33 µM in data set [2]; 35 µM in data set [3]; 23 µM in [4]; 54 µM in data set [5].
Turning to `CC(=O)N[C@@H](CCCCn1cc2c3c1C[C@@](C)(O)[C@H]3C[C@@]1(C)CC[C@@]3(O[C@@H](C=C(C)C)C[C@@H]3C)[C@@H]1/C=C\2)C(=O)O`, the 50% growth inhibitory concentration (GI50) in data set [1], in [2], in data set [3], in data set [4] and in [5] was greater than 100 µM throughout.
Take `COC(=O)/C=C/C1=C/C[C@@H]2[C@](C)(CC[C@@]23O[C@@H](C=C(C)C)C[C@@H]3C)C[C@H]2[C@@H]1C(=O)C[C@@]2(C)O`: the GI50 in [1] amounted to 86 µM; in data set [2], 59 µM; in data set [3], 59 µM; in [4] it was 43 µM; in data set [5], 86 µM.
As to `C#CCOC(C)(C)[C@@H](Br)[C@H]1C[C@H](C)[C@]2(CC[C@]3(C)C[C@H]4[C@H](C(=O)C[C@@]4(C)O)/C(C=O)=C\C[C@H]32)O1`, the GI50 came out at 0.6 µM in [1]; 0.6 µM in [2]; 0.8 µM in data set [3]; 0.8 µM in [4]; 1.4 µM in [5].
Regarding `CC(C)=C[C@H]1C[C@H](C)[C@]2(CC[C@]3(C)C[C@H]4[C@H](C(=O)C[C@@]4(C)O)/C(C=O)=C\C[C@H]32)O1` [OPHIOBOLIN A], the GI50 in data set [1] came to 0.05 µM; in data set [7], 0.07 µM; in [2], 0.02 µM; in data set [3] it was 0.1 µM; in data set [4], 0.06 µM; in [5], 0.06 µM. Also, in data set [6], the result was Active. In addition, the TGI result in [8] is “Active”. For the same compound, the Drug uptake result in data set [9] is “Active”.
On to `CCOC1O[C@@]2(OCC)C[C@@](C)(O)[C@H]3C[C@@]4(C)CC[C@@]5(O[C@@H](C=C(C)C)C[C@@H]5C)[C@@H]4C/C=C/1[C@H]32` (mixture of isomers), for which the GI50 in data set [1] turned out to be 0.1 µM; in data set [2], 0.2 µM; in [3], 0.3 µM; in [4], 0.2 µM; in data set [5] it was 0.4 µM.
Regarding `C#CCCCCOC(C)(C)[C@@H](Br)[C@H]1C[C@H](C)[C@]2(CC[C@]3(C)C[C@H]4[C@H](C(=O)C[C@@]4(C)O)/C(C=O)=C\C[C@H]32)O1`, the GI50 in data set [1] was 0.6 µM; in data set [2] it was 0.8 µM; in data set [3], 1 µM; in data set [4], 1.4 µM; in data set [5] it was 2.2 µM.
For the compound `CO[C@H]1O[C@@]2(OC)C[C@@](C)(O)[C@H]3C[C@@]4(C)CC[C@@]5(O[C@@H](C=C(C)C)C[C@@H]5C)[C@@H]4C/C=C/1[C@H]32`, the GI50 in [1] turned out to be 0.3 µM; in [2], 0.4 µM; in data set [3], 0.3 µM; in data set [4] it was 0.4 µM; in data set [5], 0.4 µM.
On to `CC(C)=C[C@H]1C[C@H](C)[C@]2(CC[C@]3(C)C[C@H]4c5c(cn(CCCCCCn6cc7c8c6C[C@@](C)(O)[C@H]8C[C@@]6(C)CC[C@@]8(O[C@@H](C=C(C)C)C[C@@H]8C)[C@@H]6/C=C\7)c5C[C@@]4(C)O)/C=C\[C@H]32)O1`, for which the GI50 is 24 µM in data set [1]; 25 µM in data set [2]; 26 µM in [3]; 14 µM in data set [4]; 30 µM in data set [5].
With `CC(C)=C[C@H]1C[C@H](C)[C@]2(CC[C@]3(C)C[C@H]4[C@H](C(=O)C[C@@]4(C)O)C(/C=C/C#N)=C\C[C@H]32)O1`, the concentration for 50% growth inhibition (GI50) in data set [1] is 28 µM; in data set [2], 22 µM; in [3], 27 µM; in [4] it was 26 µM; in [5] it was 27 µM.
As to `CCOC(C)(C)[C@@H](Br)[C@H]1C[C@H](C)[C@]2(CC[C@]3(C)C[C@H]4[C@H](C(=O)C[C@@]4(C)O)/C(C=O)=C\C[C@H]32)O1`, the GI50 in data set [1] turned out to be 0.6 µM; in data set [2] it was 0.9 µM; in data set [3], 0.9 µM; in data set [4], 1.2 µM; in data set [5], 1.2 µM.
In the case of `CC(C)=C[C@H]1C[C@H](C)[C@]2(CC[C@]3(C)C[C@H]4c5c(cnnc5C[C@@]4(C)O)CC[C@H]32)O1`, the GI50 in data set [1] amounted to 29 µM; in data set [2], 29 µM; in data set [3] it was 34 µM; in data set [4] it was 27 µM; in [5], 30 µM.
For `CCCO[C@H]1O[C@@]2(OCCC)C[C@@](C)(O)[C@H]3C[C@@]4(C)CC[C@@]5(O[C@@H](C=C(C)C)C[C@@H]5C)[C@@H]4C/C=C/1[C@H]32`, the GI50 was 0.2 µM in [1]; 0.2 µM in data set [2]; 0.3 µM in [3]; 0.2 µM in data set [4]; 0.4 µM in data set [5].

These data come from ChEMBL document CHEMBL3621064, “Fungal metabolite ophiobolin A as a promising anti-glioma agent: In vivo evaluation, structure-activity relationship and unique pyrrolylation of primary amines” (Bioorg Med Chem Lett, 2015).
